# Test results from ChEMBL document CHEMBL4339209, “Chemical modifications of imidazole-containing alkoxyamines increase C-ON bond homolysis rate: Effects on their cytotoxic properties in glioblastoma cells” (Bioorg Med Chem, 2019).
# Activity calls are given as the source filed them. The calls are words filed in the database; no cut-off is given here.
# Key:
# [1] = Stability in H2O/MeOH buffered with HCl/KCl at pH 2.2 assessed as temperature; type: physicochemical; conditions: buffer
# [2] = Half life in H2O/MeOH buffered with HEPES/NaCl at pH 7.4 in presence of alkyl radical scavenger TEMPOR by 31P[1H]-NMR analysis; type: physicochemical; conditions: for half-life: H2O/MeOH buffered with HEPES/NaCl
# [3] = Dissociation constant, pKa of the compound in 1:1 v/v D2O/CD3OD by 1H-NMR spectrometric method; type: physicochemical; conditions: 1:1 v/v D2O/CD3OD; read-out: pKa
# How it was run: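 Samples in D2O/CD3OD (1:1 v/v) were adjusted with DCl/NaOD to a series of pH* values, read on a meter calibrated with non-deuterated standards, and 1H-NMR was recorded at 400 MHz. Imidazole proton chemical shifts were plotted against pH* and fitted sigmoidally. The pKa* was converted by pH = 0.929 pH* + 0.42.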
# [4] = Half life in H2O/MeOH buffered with HCl/KCl at pH 2.2 in presence of alkyl radical scavenger TEMPOR by 31P[1H]-NMR analysis; type: physicochemical; conditions: for half-life: H2O/MeOH buffered with HCl/KCl
# [5] = Half life in H2O/MeOH buffered with Na2CO3/NaHCO3 at pH 10.3 in presence of alkyl radical scavenger TEMPOR by 31P[1H]-NMR analysis; type: physicochemical; conditions: for half-life: H2O/MeOH buffered with Na2CO3/NaHCO3, pH 10.3
# [6] = Stability in H2O/MeOH buffered with Na2CO3/NaHCO3 at pH 10.3 assessed as temperature; type: physicochemical; conditions: buffer
# [7] = Stability in H2O/MeOH buffered with HEPES/NaCl at pH 7.4 assessed as temperature; type: physicochemical; conditions: buffer
# [8] = n-octanol/phosphate buffered saline partition coefficient, log D of the compound at pH 7.4 by shake-flask method; type: physicochemical; conditions: n-octanol/phosphate buffered saline, read-out: logD
# How it was run: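 Shake-flask partition between pre-saturated n-octanol and PBS at pH 7.4. The aqueous phase was quantified by RP-HPLC on a 4.6 × 50 mm column, eluting with CH3CN/H2O (each with 0.1% TFA) from 10:90 to 100:0 over 10 min.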
# U-87 MG = assay: Cytotoxicity against human U87MG cells assessed as reduction in cell survival measured after 72 hrs by MTT assay; type: functional, cell-based, U-87MG ATCC; conditions: for Activity: U-87MG ATCC
# How it was run: (§1)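 MTT viability on 2D cultures, U87-MG in DMEM and U251-MG in EMEM with […], both with 10% FBS and Pen Strep. 5000 cells seeded, then 72 h exposure to 500, 250, 100, 50, 25, 10 and 5 μM (DMSO at most […]). MTT 0.5 mg/mL for 1 h, formazan in DMSO read at 550 nm. Survival as % of control. IC50 determined graphically. At least triplicate.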
# [9] = Stability in DMSO/TsOH assessed as temperature; type: physicochemical
# [10] = Stability in DMSO assessed as temperature; type: physicochemical
# [11] = Drug homolysis in DMSO/TsOH assessed as rate constant by measuring nitroxide level in presence of alkyl radical scavenger TEMPOR by 31P[1H]-NMR analysis
# U-251 [12] = assay: Cytotoxicity against human U251MG cells assessed as reduction in cell survival at IC50 measured after 72 hrs in presence of alkyl radical scavenger troxerutin by MTT assay; type: functional, cell-based
# How it was run: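 U251-MG cells in EMEM (10% FBS, Pen Strep, […]) were exposed for 72 h to alkoxyamine together with an equal concentration of the alkyl radical scavenger troxerutin. Survival was read by MTT (0.5 mg/mL, 1 h, OD 550 nm) as % of control, and compared with alkoxyamine alone. At least triplicate.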
# U-251 [13] = assay: Cytotoxicity against human U251MG cells assessed as reduction in cell survival measured after 72 hrs by MTT assay; type: functional, cell-based; how it was run: as §1
# [14] = Drug homolysis in DMSO/TsOH assessed as activation energy in presence of alkyl radical scavenger TEMPOR by 31P[1H]-NMR analysis
# [15] = Drug homolysis in DMSO assessed as activation energy in presence of alkyl radical scavenger TEMPOR by 31P[1H]-NMR analysis
# [16] = Drug homolysis in DMSO assessed as rate constant by measuring nitroxide level in presence of alkyl radical scavenger TEMPOR by 31P[1H]-NMR analysis
T [1] [°C],half-life [2] [h],pKa [3],half-life [5] [h],T [6] [°C],T [7] [°C],logD [8],half-life [4] [h],SMILES,IC50 (U-87 MG) [µM],further results
80,792,6.76,1560,80,80,3.5,,CCOP(=O)(OCC)C(N(OC(C)c1cn(C)cn1)C(C)(C)C)C(C)(C)C (stereo in doubt; form 1),25 to 380,t1/2 ([4]; buffer): 65 h
60,,6.28,,80,70,3.4,2.4,CCOP(=O)(OCC)C(N(OC(C)c1nccn1C)C(C)(C)C)C(C)(C)C (stereo in doubt; form 1),25 to 380,"t1/2 ([2]; buffer): 31 h; t1/2 ([5]; buffer, pH 10.3): 130 h"

# Continued, compound first:
SMILES,T [1] [°C],half-life [2] [h],pKa [3],half-life [5] [h],T [6] [°C],T [7] [°C],logD [8],half-life [4] [h],IC50 (U-87 MG) [µM],further results
CCOP(=O)(OCC)C(N(OC(C)c1c[nH]cn1)C(C)(C)C)C(C)(C)C (stereo in doubt; form 1),80,288,6.11,408,80,80,3.7,103,25 to 380,
CCOP(=O)(OCC)C(N(OC(C)n1ccnc1)C(C)(C)C)C(C)(C)C (stereo in doubt; form 1) [listing 1 of 2 here],,,5.62,,,,3.4,,25 to 380,T [9]: 160 °C; T [10]: 160 °C
CCOP(=O)(OCC)C(N(OC(C)n1ccnc1)C(C)(C)C)C(C)(C)C (stereo in doubt; form 1) [listing 2 of 2 here],,,,,,,,,,Kdiss [11]: 1.44 ×10⁻³ /s; Activity (U-251 [12]): Active; Activity (U-251 [13]): Dose-dependent effect; Ea [14]: 34.1 kcal/mol; Ea [15]: 35.6 kcal/mol; Kdiss [16]: 2.69 ×10⁻⁴ /s; Activity (U-87 MG): Dose-dependent effect
CCOP(=O)(OCC)C(N(OC(C)c1ncc[nH]1)C(C)(C)C)C(C)(C)C (stereo in doubt; form 2),60,60,6.09,240,80,70,3.6,4,25 to 380,
CCOP(=O)(OCC)C(N(OC(C)n1ccnc1)C(C)(C)C)C(C)(C)C (stereo in doubt; form 2),,,,,,,,,,Kdiss [11]: 2.45 ×10⁻³ /s; Activity (U-251 [12]): Active; Activity (U-251 [13]): Dose-dependent effect; Ea [14]: 33.7 kcal/mol; Ea [15]: 34.6 kcal/mol; Kdiss [16]: 8.02 ×10⁻⁴ /s; Activity (U-87 MG): Dose-dependent effect
